Results from ChEMBL document CHEMBL4330069, “Boosting the efficacy of anti-MRSA β-lactam antibiotics via an easily accessible, non-cytotoxic and orally bioavailable FtsZ inhibitor” (Eur J Med Chem, 2019).
Converted amounts (≈) assume the structure as drawn.

Experiments:
[1] = tested on: Staphylococcus aureus; experiment: Antibacterial activity against Staphylococcus aureus ATCC 29213 harboring FtsZ 128 mutation after 20 hrs; assay type: functional; conditions: ATCC 29213, 20 h
Summary of the method: (§1)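 Broth microdilution MIC per CLSI guidelines, compounds dissolved in DMSO. Resistant mutants were selected by serial passage of ATCC 29213 in LB at 37 °C with shaking at 250 rpm. Each 20 h culture started at half the MIC, and the concentration was doubled at each transfer. Growth inhibition was read by eye, in duplicate.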

[2] = tested on: Staphylococcus aureus; experiment: Antibacterial activity against multidrug-resistant Staphylococcus aureus ATCC 43300 infected in BALB/C mouse assessed as mouse survival at 50 mg/kg, ip bid measured on day 4 post infection (reference value: 50%); assay type: functional
[3] = tested on: Staphylococcus aureus; experiment: Antibacterial activity against Staphylococcus aureus ATCC 29213 harboring FtsZ 32 mutation after 20 hrs; assay type: functional; conditions: ATCC 29213, 20 h; summary of the method: as §1
[4] = tested on: Staphylococcus aureus; experiment: Synergistic antibacterial activity against multidrug-resistant Staphylococcus aureus isolate 2490 in presence of amoxicillin by broth microdilution assay; assay type: functional
Summary of the method: (§2)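 Clinical MRSA isolate panel; compound and β-lactam tested alone and in combination by CLSI broth microdilution, compounds dissolved in DMSO, growth inhibition scored by eye, run in duplicate. FIC index = FIC(compound) + FIC(drug), each the MIC in combination divided by the MIC alone; an index ≤ 0.5 was called synergy.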

[5] = tested on: Staphylococcus aureus; experiment: Synergistic antibacterial activity against multidrug-resistant Staphylococcus aureus isolate 256 in presence of amoxicillin by broth microdilution assay; assay type: functional
Summary of the method: (§3)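 CLSI broth microdilution on clinical MRSA isolates. MICs were measured for the β-lactam alone, the test agent alone and the two combined. Compounds were dissolved in DMSO, and growth inhibition was scored by eye. FIC index is the sum, over both agents, of MIC in combination divided by MIC alone. An FIC index ≤0.5 was taken as synergy.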

[6] = tested on: Staphylococcus aureus; experiment: Synergistic antibacterial activity against multidrug-resistant Staphylococcus aureus isolate 1749 in presence of amoxicillin by broth microdilution assay; assay type: functional; summary of the method: as §2
[7] = tested on: Staphylococcus aureus; experiment: Synergistic antibacterial activity against multidrug-resistant Staphylococcus aureus isolate 2728 in presence of amoxicillin by broth microdilution assay; assay type: functional; summary of the method: as §3
[8] = tested on: Staphylococcus aureus; experiment: Synergistic antibacterial activity against multidrug-resistant Staphylococcus aureus isolate 200 in presence of amoxicillin by broth microdilution assay; assay type: functional; summary of the method: as §2
[9] = tested on: Staphylococcus aureus; experiment: Synergistic antibacterial activity against multidrug-resistant Staphylococcus aureus isolate 2973 in presence of amoxicillin by broth microdilution assay; assay type: functional; summary of the method: as §3
[10] = tested on: Staphylococcus aureus; experiment: Synergistic antibacterial activity against multidrug-resistant Staphylococcus aureus isolate 2516 in presence of methicillin by broth microdilution assay; assay type: functional; summary of the method: as §3
[11] = tested on: Staphylococcus aureus; experiment: Synergistic antibacterial activity against multidrug-resistant Staphylococcus aureus isolate 774 in presence of methicillin by broth microdilution assay; assay type: functional
[12] = tested on: Staphylococcus aureus; experiment: Synergistic antibacterial activity against multidrug-resistant Staphylococcus aureus isolate 1449 in presence of methicillin by broth microdilution assay; assay type: functional; summary of the method: as §2
[13] = tested on: Staphylococcus aureus; experiment: Synergistic antibacterial activity against multidrug-resistant Staphylococcus aureus isolate 2490 in presence of cloxacillin by broth microdilution assay; assay type: functional; summary of the method: as §2
[14] = tested on: Staphylococcus aureus; experiment: Synergistic antibacterial activity against multidrug-resistant Staphylococcus aureus isolate 2895 in presence of cloxacillin by broth microdilution assay; assay type: functional; summary of the method: as §3
[15] = tested on: Staphylococcus aureus; experiment: Synergistic antibacterial activity against multidrug-resistant Staphylococcus aureus isolate 2919 in presence of cloxacillin by broth microdilution assay; assay type: functional; summary of the method: as §3
[16] = tested on: Staphylococcus aureus; experiment: Synergistic antibacterial activity against multidrug-resistant Staphylococcus aureus isolate 254 in presence of cefuroxime by broth microdilution assay; assay type: functional; summary of the method: as §3
[17] = tested on: Staphylococcus aureus; experiment: Synergistic antibacterial activity against multidrug-resistant Staphylococcus aureus isolate 2901 in presence of cefuroxime by broth microdilution assay; assay type: functional; summary of the method: as §3
[18] = tested on: Staphylococcus aureus; experiment: Synergistic antibacterial activity against multidrug-resistant Staphylococcus aureus isolate 2224 in presence of cefuroxime by broth microdilution assay; assay type: functional; summary of the method: as §2
[19] = tested on: Staphylococcus aureus; experiment: Synergistic antibacterial activity against multidrug-resistant Staphylococcus aureus isolate 200 in presence of cefuroxime by broth microdilution assay; assay type: functional; summary of the method: as §2
[20] = tested on: Staphylococcus aureus; experiment: Synergistic antibacterial activity against multidrug-resistant Staphylococcus aureus isolate 2516 in presence of meropenem by broth microdilution assay; assay type: functional; summary of the method: as §3
[21] = tested on: Staphylococcus aureus; experiment: Synergistic antibacterial activity against multidrug-resistant Staphylococcus aureus isolate 757 in presence of meropenem by broth microdilution assay; assay type: functional
[22] = tested on: Staphylococcus aureus; experiment: Synergistic antibacterial activity against multidrug-resistant Staphylococcus aureus isolate 358 in presence of meropenem by broth microdilution assay; assay type: functional
[23] = tested on: Staphylococcus aureus; experiment: Synergistic antibacterial activity against multidrug-resistant Staphylococcus aureus isolate 2973 in presence of meropenem by broth microdilution assay; assay type: functional; summary of the method: as §3
[24] = tested on: Staphylococcus aureus; experiment: Synergistic antibacterial activity against multidrug-resistant Staphylococcus aureus isolate 3580 assessed as fractional Inhibitory concentration index in presence of amoxicillin by broth microdilution assay; assay type: functional
[25] = tested on: Staphylococcus aureus; experiment: Synergistic antibacterial activity against multidrug-resistant Staphylococcus aureus isolate 3267 assessed as fractional Inhibitory concentration index in presence of methicillin by broth microdilution assay; assay type: functional
[26] = tested on: Staphylococcus aureus; experiment: Synergistic antibacterial activity against multidrug-resistant Staphylococcus aureus isolate 3580 assessed as fractional Inhibitory concentration index in presence of methicillin by broth microdilution assay; assay type: functional
[27] = tested on: Staphylococcus aureus; experiment: Synergistic antibacterial activity against multidrug-resistant Staphylococcus aureus isolate 200 assessed as fractional Inhibitory concentration index in presence of methicillin by broth microdilution assay; assay type: functional
[28] = tested on: Staphylococcus aureus; experiment: Synergistic antibacterial activity against multidrug-resistant Staphylococcus aureus isolate 2516 assessed as fractional Inhibitory concentration index in presence of cloxacillin by broth microdilution assay; assay type: functional
Summary of the method: (§4)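 CLSI broth microdilution run on clinical MRSA isolates with each β-lactam alone, the test agent alone, and the two combined; agents dissolved in DMSO. Growth inhibition was read by eye. FIC index = FIC(compound) + FIC(β-lactam), where each FIC is the MIC in combination divided by the MIC alone. An index ≤0.5 was taken as synergy.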

[29] = tested on: Staphylococcus aureus; experiment: Synergistic antibacterial activity against multidrug-resistant Staphylococcus aureus isolate 3580 assessed as fractional Inhibitory concentration index in presence of cloxacillin by broth microdilution assay; assay type: functional
[30] = tested on: Staphylococcus aureus; experiment: Synergistic antibacterial activity against multidrug-resistant Staphylococcus aureus isolate 3580 assessed as fractional Inhibitory concentration index in presence of cefuroxime by broth microdilution assay; assay type: functional
[31] = tested on: Staphylococcus aureus; experiment: Synergistic antibacterial activity against multidrug-resistant Staphylococcus aureus isolate 1449 assessed as fractional Inhibitory concentration index in presence of cefuroxime by broth microdilution assay; assay type: functional; summary of the method: as §4
[32] = tested on: Staphylococcus aureus; experiment: Synergistic antibacterial activity against multidrug-resistant Staphylococcus aureus isolate 417 assessed as fractional Inhibitory concentration index in presence of meropenem by broth microdilution assay; assay type: functional
[33] = tested on: Staphylococcus aureus; experiment: Synergistic antibacterial activity against multidrug-resistant Staphylococcus aureus isolate 2224 assessed as fractional Inhibitory concentration index in presence of meropenem by broth microdilution assay; assay type: functional; summary of the method: as §4
[34] = tested on: Staphylococcus aureus; experiment: Synergistic antibacterial activity against multidrug-resistant Staphylococcus aureus isolate 85 assessed as fractional Inhibitory concentration index in presence of meropenem by broth microdilution assay; assay type: functional
[35] = AUC (0 to infinity) in Sprague-Dawley rat at 1 mg/kg, iv by UPLC-MS/MS analysis; assay type: ADME, organism-based; parameters: dose 1 mg/kg, time infinity, route intravenous; conditions: in vivo
[36] = tested on: Staphylococcus aureus; experiment: Antibacterial activity against multidrug-resistant Staphylococcus aureus ATCC 43300 infected in BALB/C mouse assessed as mouse survival at 50 mg/kg, ip bid co-administered with 25 mg/kg, ip bid cefuroxime measured on day 4 post infection (reference value: 50%)

Q: For `CCCCCCCCCNc1ccc(F)c(C(N)=O)c1F`, which MIC [1] is on record?
A: The MIC was 128 µg/mL (≈ 429 µM).

Q: What about the Activity [2] of the same compound?
A: Its Activity is 40%.

Q: What about the MIC [3] of the same compound?
A: Its MIC is 32 µg/mL (≈ 107 µM).

Q: And the MIC [4]?
A: Its MIC is 8 µg/mL.

Q: And the MIC [5]?
A: The MIC was 16 µg/mL.

Q: What about the MIC [6] of the same compound?
A: Its MIC is 2 µg/mL.

Q: And the MIC [7]?
A: The MIC was 8 µg/mL.

Q: And the MIC [8]?
A: The MIC was 8 µg/mL.

Q: What about the MIC [9] of the same compound?
A: Its MIC is 8 µg/mL.

Q: And the MIC [10]?
A: Its MIC is 4 µg/mL.

Q: What about the MIC [11] of the same compound?
A: Its MIC is 4 µg/mL.

Q: And the MIC [12]?
A: The MIC was 2 µg/mL.

Q: What about the MIC [13] of the same compound?
A: The MIC was 1 µg/mL.

Q: And the MIC [14]?
A: Its MIC is 2 µg/mL.

Q: What about the MIC [15] of the same compound?
A: The MIC was 1 µg/mL.

Q: What about the MIC [16] of the same compound?
A: The MIC was 4 µg/mL.

Q: And the MIC [17]?
A: The MIC was 2 µg/mL.

Q: And the MIC [18]?
A: Its MIC is 2 µg/mL.

Q: And the MIC [19]?
A: Its MIC is 2 µg/mL.

Q: What about the MIC [20] of the same compound?
A: The MIC was 4 µg/mL.

Q: What about the MIC [21] of the same compound?
A: Its MIC is 16 µg/mL.

Q: And the MIC [22]?
A: Its MIC is 16 µg/mL.

Q: What about the MIC [23] of the same compound?
A: Its MIC is 4 µg/mL.

Q: And the “fractional inhibitory concentration index (FICI)” value [24]?
A: Its value is 0.3.

Q: What about the “fractional inhibitory concentration index (FICI)” value [25] of the same compound?
A: Its value is 0.1.

Q: And the “fractional inhibitory concentration index (FICI)” value [26]?
A: Its value is 0.2.

Q: And the “fractional inhibitory concentration index (FICI)” value [27]?
A: The value was 0.3.

Q: And the “fractional inhibitory concentration index (FICI)” value [28]?
A: Its value is 0.2.

Q: And the “fractional inhibitory concentration index (FICI)” value [29]?
A: Its value is 0.5.

Q: What about the “fractional inhibitory concentration index (FICI)” value [30] of the same compound?
A: Its value is 0.1.

Q: And the “fractional inhibitory concentration index (FICI)” value [31]?
A: The value was 1.5.

Q: And the “fractional inhibitory concentration index (FICI)” value [32]?
A: The value was 0.2.

Q: What about the “fractional inhibitory concentration index (FICI)” value [33] of the same compound?
A: The value was 4.

Q: What about the “fractional inhibitory concentration index (FICI)” value [34] of the same compound?
A: The value was 4.

Q: What about the AUC(0-inf) [35] of the same compound?
A: The AUC(0-inf) was 1600 ng·h/mL.

Q: And the Activity [36]?
A: Its Activity is 100%.
